Data as given in ChEMBL document CHEMBL3271963, “Relationship between analgetic ED50 dose and time-course brain levels N-alkylnormeperidine homologues” (J Med Chem, 1976).

How the values were obtained:
Liver [1] = experiment: Drug metabolism in iv dosed Swiss-Webster mouse liver measured per gram of tissue over 5 to 45 mins; format: ADME, organism-based; details: in vivo
Method in brief: (§1)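 Mice received a single iv bolus of the ³H-labelled N-alkylnormeperidine into the lateral tail vein (0.033 ml/10 g), with 6 animals per time point. Livers were taken at 5, 10, 20, 30 and 45 min, homogenised in 0.01 N HCl, and spiked with unlabelled parent, normeperidine and a [¹⁴C] internal standard. Samples were basified to pH 12, extracted into C₆H₆ and separated by TLC. Parent and normeperidine were quantified by ³H/¹⁴C ratio, corrected for 5.8% (v/w) residual blood, and integrated over 5–45 min.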

Mus musculus [2] = experiment: Analgetic potency in iv dosed Swiss-Webster mouse relative to meperidine; format: functional
Mus musculus [3] = experiment: Analgetic potency in iv dosed Swiss-Webster mouse; format: functional
Brain = experiment: Drug uptake in iv dosed Swiss-Webster mouse brain measured per gram of tissue; format: ADME, organism-based; details: in vivo
Method in brief: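 Mice received a single iv bolus of the ³H-labelled compound into the tail vein (0.033 ml/10 g). Whole brains were removed at 5, 10, 20, 30 and 45 min (n = 6 per point) and homogenised in 0.01 N HCl with unlabelled carriers and a [¹⁴C]-N-butylnormeperidine internal standard. Samples were basified to pH 12, extracted into benzene and run on TLC. Levels came from ³H/¹⁴C ratios against a standard curve, expressed per gram, with area under the concentration-time curve.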

Liver [4] = experiment: Drug metabolism in iv dosed Swiss-Webster mouse liver assessed as norme-peridine concentration measured per gram of tissue over 5 to 45 mins; format: ADME, organism-based; details: in vivo; method in brief: as §1

Structure (SMILES): CCCCCCN1CCC(C(=O)OCC)(c2ccccc2)CC1.Cl
- Drug metabolism (Liver [1]): 153.3 nmol·min
- Ratio (Mus musculus [2]): 8.8
- ED50 (Mus musculus [3]): 3.7 µmol/kg
- Drug uptake (Brain): 126 nmol·min/g
- Drug metabolism (Liver [4]): 17.9 nmol·min

Structure (SMILES): CCCCN1CCC(C(=O)OCC)(c2ccccc2)CC1.Cl
- Drug metabolism (Liver [1]): 83.8 nmol·min
- Ratio (Mus musculus [2]): 1.7
- ED50 (Mus musculus [3]): 19.1 µmol/kg
- Drug uptake (Brain): 274 nmol·min/g
- Drug metabolism (Liver [4]): 121.7 nmol·min

Structure (SMILES): CCOC(=O)C1(c2ccccc2)CCN(C)CC1.Cl [MEPERIDINE HYDROCHLORIDE]
- Drug metabolism (Liver [1]): 926.7 nmol·min
- ED50 (Mus musculus [3]): 32.8 µmol/kg
- Drug metabolism (Liver [4]): 1733.1 nmol·min

Structure (SMILES): CCCN1CCC(C(=O)OCC)(c2ccccc2)CC1.Cl
- Drug metabolism (Liver [1]): 263.3 nmol·min
- Ratio (Mus musculus [2]): 0.7
- ED50 (Mus musculus [3]): 45.9 µmol/kg
- Drug uptake (Brain): 828 nmol·min/g
- Drug metabolism (Liver [4]): 917.7 nmol·min
